Assay results from ChEMBL document CHEMBL1153716, “Constrained peptidomimetics reveal detailed geometric requirements of covalent prolyl oligopeptidase inhibitors” (J Med Chem, 2009).
Calls of active or inactive are those of the source. The calls are words filed in the database; no cut-off is given here.

Legend:
[1] = molecular target: T1, Prolyl endopeptidase (Homo sapiens) (UniProt P48147); assay: Inhibition of prolyl oligopeptidase in human astrocyte derived cell extracts assessed as blockade of Z-Gly-Pro-AMC substrate hydrolysis at 100 uM by fluorimetric assay
T1 sequence (whole entry): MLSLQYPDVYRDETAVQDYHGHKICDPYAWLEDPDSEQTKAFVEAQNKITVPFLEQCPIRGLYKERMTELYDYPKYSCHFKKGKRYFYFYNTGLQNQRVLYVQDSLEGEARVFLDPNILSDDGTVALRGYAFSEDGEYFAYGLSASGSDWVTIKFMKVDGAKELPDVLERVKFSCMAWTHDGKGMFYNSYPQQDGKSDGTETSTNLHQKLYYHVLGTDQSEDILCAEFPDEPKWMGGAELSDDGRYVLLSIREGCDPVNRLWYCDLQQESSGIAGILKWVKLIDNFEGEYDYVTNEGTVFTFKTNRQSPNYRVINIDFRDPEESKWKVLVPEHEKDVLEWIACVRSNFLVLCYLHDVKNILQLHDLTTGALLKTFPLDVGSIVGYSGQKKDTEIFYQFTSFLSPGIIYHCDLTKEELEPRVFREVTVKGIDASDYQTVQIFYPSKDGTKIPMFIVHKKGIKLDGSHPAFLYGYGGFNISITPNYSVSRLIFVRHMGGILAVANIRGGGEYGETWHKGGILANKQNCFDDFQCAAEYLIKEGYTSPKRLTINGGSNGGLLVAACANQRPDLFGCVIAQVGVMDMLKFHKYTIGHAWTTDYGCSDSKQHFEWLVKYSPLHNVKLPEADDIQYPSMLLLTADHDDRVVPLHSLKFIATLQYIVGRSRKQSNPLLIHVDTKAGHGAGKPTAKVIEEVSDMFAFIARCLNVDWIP
Method in brief: (§1)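 Confluent human glioblastoma (LN18, LN229, LNZ308), brain endothelial HCEC, or lung PO03 and skin PG98/5 fibroblasts extracted in PBS with 0.1% Triton X-100. Compound was diluted from methanol stock into water and preincubated 5-10 min at room temperature. Z-Gly-Pro-AMC was then added and read by fluorescence. Duplicate wells.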

[2] = molecular target: T1, Prolyl endopeptidase (Homo sapiens); assay: Inhibition of prolyl oligopeptidase in human brain derived endothelial cell extracts assessed as blockade of Z-Gly-Pro-AMC substrate hydrolysis at 100 uM by fluorimetric assay; format: cell-free; method in brief: as §1
[3] = molecular target: T1, Prolyl endopeptidase (Homo sapiens); assay: Inhibition of prolyl oligopeptidase in human fibroblast extracts assessed as blockade of Z-Gly-Pro-AMC substrate hydrolysis at 100 uM by fluorimetric assay; method in brief: as §1
[4] = molecular target: Dipeptidyl peptidase 4 (Homo sapiens) (UniProt P27487); assay: Inhibition of DPP4 in human astrocyte derived cell extracts assessed as blockade of Gly-Pro-AMC substrate hydrolysis at 100 uM by fluorimetric assay
Method in brief: (§2)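 Confluent human cells (glioblastoma LN18, LN229, LNZ308; brain endothelial HCEC; lung PO03 or skin PG98/5 fibroblasts) grown in DMEM with 4.5 g/L glucose and 10% FCS, then lysed in PBS (pH 7.2-7.4) containing 0.1% Triton X-100. Compound was diluted from methanol stock into water and preincubated 5-10 min at room temperature. Gly-Pro-AMC was then added. Duplicate wells.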

[5] = molecular target: Dipeptidyl peptidase 4 (Homo sapiens) (UniProt P27487); assay: Inhibition of DPP4 in human brain derived endothelial cell extracts assessed as blockade of Gly-Pro-AMC substrate hydrolysis at 100 uM by fluorimetric assay; format: cell-free; method in brief: as §2
[6] = molecular target: Dipeptidyl peptidase 4 (Homo sapiens) (UniProt P27487); assay: Inhibition of DPP4 in human fibroblast extracts assessed as blockade of Gly-Pro-AMC substrate hydrolysis at 100 uM by fluorimetric assay; method in brief: as §2
[7] = molecular target: T1, Prolyl endopeptidase (Homo sapiens); assay: Inhibition of prolyl oligopeptidase in intact human astrocyte derived cells assessed as blockade of Z-Gly-Pro-AMC substrate hydrolysis at 100 uM by fluorimetric assay
Method in brief: (§3)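 Intact confluent human glioblastoma (LN18, LN229, LNZ308), brain endothelial HCEC, or lung PO03 and skin PG98/5 fibroblast monolayers in PBS (pH 7.2-7.4), cells grown beforehand in DMEM with 10% FCS. Compound was diluted from methanol stock into water and preincubated 5-10 min at room temperature. Z-Gly-Pro-AMC was then added and read fluorimetrically. Duplicate wells.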

[8] = molecular target: T1, Prolyl endopeptidase (Homo sapiens); assay: Inhibition of prolyl oligopeptidase in intact human brain derived endothelial cells assessed as blockade of Z-Gly-Pro-AMC substrate hydrolysis at 100 uM by fluorimetric assay; format: cell-based; details: Endothelial cell; method in brief: as §3
[9] = molecular target: T1, Prolyl endopeptidase (Homo sapiens); assay: Inhibition of prolyl oligopeptidase in intact human fibroblasts assessed as blockade of Z-Gly-Pro-AMC substrate hydrolysis at 100 uM by fluorimetric assay; method in brief: as §3
[10] = molecular target: Dipeptidyl peptidase 4 (Homo sapiens) (UniProt P27487); assay: Inhibition of DPP4 in intact human astrocyte derived cells assessed as blockade of Gly-Pro-AMC substrate hydrolysis at 100 uM by fluorimetric assay
Method in brief: (§4)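 Confluent intact human glioblastoma (LN18, LN229, LNZ308), brain endothelial HCEC, or lung PO03 and skin PG98/5 fibroblast monolayers kept in PBS (pH 7.2-7.4) without detergent. Compound was diluted from methanol stock into water and preincubated 5-10 min at room temperature. Gly-Pro-AMC was then added and hydrolysis read by fluorescence. Duplicate wells.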

[11] = molecular target: Dipeptidyl peptidase 4 (Homo sapiens) (UniProt P27487); assay: Inhibition of DPP4 in intact human brain derived endothelial cells assessed as blockade of Gly-Pro-AMC substrate hydrolysis at 100 uM by fluorimetric assay; format: cell-based; details: Endothelial cell; method in brief: as §4
[12] = molecular target: Dipeptidyl peptidase 4 (Homo sapiens) (UniProt P27487); assay: Inhibition of DPP4 in intact human fibroblasts assessed as blockade of Gly-Pro-AMC substrate hydrolysis at 100 uM by fluorimetric assay; method in brief: as §4

Sequence of Dipeptidyl peptidase 4 (Homo sapiens) (P27487 whole entry, looked up): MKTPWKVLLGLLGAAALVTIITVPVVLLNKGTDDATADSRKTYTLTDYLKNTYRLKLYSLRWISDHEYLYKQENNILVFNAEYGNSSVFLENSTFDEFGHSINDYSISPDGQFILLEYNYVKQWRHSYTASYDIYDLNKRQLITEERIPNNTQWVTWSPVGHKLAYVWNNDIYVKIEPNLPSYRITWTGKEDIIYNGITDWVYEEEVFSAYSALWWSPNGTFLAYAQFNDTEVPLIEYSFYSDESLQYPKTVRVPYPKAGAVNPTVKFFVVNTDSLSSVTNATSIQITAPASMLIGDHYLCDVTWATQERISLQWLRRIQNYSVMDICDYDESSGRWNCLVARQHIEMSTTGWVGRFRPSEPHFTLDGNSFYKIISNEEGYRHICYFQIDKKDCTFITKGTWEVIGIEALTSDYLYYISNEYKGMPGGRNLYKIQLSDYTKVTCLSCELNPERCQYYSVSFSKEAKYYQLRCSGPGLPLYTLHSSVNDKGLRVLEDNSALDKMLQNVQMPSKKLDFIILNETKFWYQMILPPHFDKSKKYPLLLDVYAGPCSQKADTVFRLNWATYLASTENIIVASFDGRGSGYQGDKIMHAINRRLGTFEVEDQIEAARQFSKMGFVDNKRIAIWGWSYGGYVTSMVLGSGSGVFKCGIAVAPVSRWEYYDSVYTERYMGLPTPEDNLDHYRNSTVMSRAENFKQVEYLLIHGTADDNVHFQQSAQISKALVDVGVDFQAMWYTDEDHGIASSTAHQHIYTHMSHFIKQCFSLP

SMILES: N#C[C@@H]1CCCN1C(=O)OCc1ccccc1
- inhibition [1]: inactive
- inhibition [2]: 10%
- inhibition [3]: inactive
- inhibition [4]: inactive
- inhibition [5]: inactive
- inhibition [6]: inactive
- inhibition [7]: inactive
- inhibition [8]: inactive
- inhibition [9]: 10%
- inhibition [10]: inactive
- inhibition [11]: inactive
- inhibition [12]: inactive

SMILES: N#C[C@H]1CCCN1C(=O)CNC(=O)OCc1ccccc1
- inhibition [4]: inactive
- inhibition [5]: inactive
- inhibition [6]: inactive
- inhibition [10]: inactive
- inhibition [11]: inactive
- inhibition [12]: inactive

SMILES: N#C[C@@H]1CCCN1
- inhibition [1]: inactive
- inhibition [2]: inactive
- inhibition [3]: inactive
- inhibition [4]: inactive
- inhibition [5]: inactive
- inhibition [7]: inactive
- inhibition [8]: inactive
- inhibition [9]: inactive
- inhibition [10]: inactive
- inhibition [11]: inactive
- inhibition [12]: inactive

SMILES: N#C[C@@H]1CO[C@H]2C[C@@H](NC(=O)OCc3ccccc3)C(=O)N12
- inhibition [1]: inactive
- inhibition [2]: inactive
- inhibition [3]: 10%
- inhibition [4]: inactive
- inhibition [5]: inactive
- inhibition [6]: inactive
- inhibition [7]: inactive
- inhibition [8]: inactive
- inhibition [9]: 10%
- inhibition [10]: inactive
- inhibition [11]: inactive
- inhibition [12]: inactive

SMILES: N#C[C@@H]1CO[C@H]2C[C@H](NC(=O)OCc3ccccc3)C(=O)N12
- inhibition [1]: inactive
- inhibition [2]: inactive
- inhibition [3]: 10%
- inhibition [4]: inactive
- inhibition [5]: inactive
- inhibition [6]: inactive
- inhibition [7]: inactive
- inhibition [8]: inactive
- inhibition [9]: 10%
- inhibition [10]: inactive
- inhibition [11]: inactive
- inhibition [12]: inactive

SMILES: N#C[C@@H]1CS[C@H]2C[C@H](NC(=O)OCc3ccccc3)C(=O)N12
- inhibition [1]: 10%
- inhibition [2]: > 50%
- inhibition [3]: 10%
- inhibition [4]: inactive
- inhibition [5]: inactive
- inhibition [6]: inactive
- inhibition [7]: inactive
- inhibition [8]: 10%
- inhibition [9]: 10%
- inhibition [10]: inactive
- inhibition [11]: inactive
- inhibition [12]: inactive

SMILES: N#C[C@@H]1CS[C@H]2CC[C@H](NC(=O)OCc3ccccc3)C(=O)N12
- inhibition [1]: > 50%
- inhibition [2]: > 50%
- inhibition [3]: > 50%
- inhibition [4]: inactive
- inhibition [5]: inactive
- inhibition [6]: inactive
- inhibition [7]: > 50%
- inhibition [8]: 10%
- inhibition [9]: > 50%
- inhibition [10]: inactive
- inhibition [11]: inactive
- inhibition [12]: inactive

SMILES: N#C[C@@H]1CS[C@H]2CC[C@@H](NC(=O)OCc3ccccc3)C(=O)N12
- inhibition [1]: > 50%
- inhibition [2]: > 50%
- inhibition [3]: > 50%
- inhibition [4]: inactive
- inhibition [5]: inactive
- inhibition [6]: inactive
- inhibition [7]: > 50%
- inhibition [8]: > 50%
- inhibition [9]: > 50%
- inhibition [10]: inactive
- inhibition [11]: inactive
- inhibition [12]: inactive

SMILES: N#C[C@H]1CS[C@@H]2C[C@@H](NC(=O)OCc3ccccc3)C(=O)N12
- inhibition [1]: 10%
- inhibition [2]: > 50%
- inhibition [3]: 10%
- inhibition [4]: inactive
- inhibition [5]: inactive
- inhibition [6]: inactive
- inhibition [7]: inactive
- inhibition [8]: 10%
- inhibition [9]: inactive
- inhibition [10]: inactive
- inhibition [11]: inactive
- inhibition [12]: inactive

SMILES: NC(=O)[C@@H]1CS[C@H]2C[C@H](NC(=O)OCc3ccccc3)C(=O)N21
- inhibition [1]: inactive
- inhibition [2]: inactive
- inhibition [3]: inactive
- inhibition [4]: inactive
- inhibition [5]: inactive
- inhibition [6]: inactive
- inhibition [7]: inactive
- inhibition [8]: inactive
- inhibition [9]: inactive
- inhibition [10]: inactive
- inhibition [11]: inactive
- inhibition [12]: inactive

SMILES: N#CC1CCCCN1C(=O)CNC(=O)OCc1ccccc1 (racemic)
- inhibition [1]: > 50%
- inhibition [2]: 10%
- inhibition [3]: 10%
- inhibition [4]: inactive
- inhibition [5]: inactive
- inhibition [6]: inactive
- inhibition [7]: 10%
- inhibition [8]: inactive
- inhibition [9]: inactive
- inhibition [10]: inactive
- inhibition [11]: inactive
- inhibition [12]: inactive

SMILES: COC(=O)[C@@H]1CS[C@H]2C[C@H](NC(=O)OCc3ccccc3)C(=O)N21
- inhibition [1]: 10%
- inhibition [2]: inactive
- inhibition [3]: 10%
- inhibition [4]: inactive
- inhibition [5]: inactive
- inhibition [6]: inactive
- inhibition [7]: inactive
- inhibition [8]: inactive
- inhibition [9]: 10%
- inhibition [10]: inactive
- inhibition [11]: inactive
- inhibition [12]: inactive

SMILES: CC(C)(C)OC(=O)N1CCC[C@H]1C#N
- inhibition [1]: inactive
- inhibition [2]: inactive
- inhibition [3]: inactive
- inhibition [4]: inactive
- inhibition [5]: inactive
- inhibition [6]: inactive
- inhibition [7]: inactive
- inhibition [8]: inactive
- inhibition [9]: inactive
- inhibition [10]: inactive
- inhibition [11]: inactive
- inhibition [12]: inactive

SMILES: C[C@H]1O[C@H]2C[C@@H](NC(=O)OCc3ccccc3)C(=O)N2[C@@H]1C#N
- inhibition [1]: 10%
- inhibition [2]: 10%
- inhibition [3]: inactive
- inhibition [4]: inactive
- inhibition [5]: inactive
- inhibition [6]: inactive
- inhibition [7]: inactive
- inhibition [8]: 10%
- inhibition [9]: inactive
- inhibition [10]: inactive
- inhibition [11]: inactive
- inhibition [12]: inactive

SMILES: C[C@@H](NC(=O)OCc1ccccc1)C(=O)N1CCC[C@H]1C#N
- inhibition [4]: inactive
- inhibition [5]: inactive
- inhibition [6]: inactive
- inhibition [10]: inactive
- inhibition [11]: inactive
- inhibition [12]: inactive

SMILES: N#C[C@@H]1CCCN1C(=O)CNC(=O)OCc1ccccc1
- inhibition [4]: inactive
- inhibition [5]: inactive
- inhibition [6]: inactive
- inhibition [10]: inactive
- inhibition [11]: inactive
- inhibition [12]: inactive

SMILES: C[C@H](NC(=O)OCc1ccccc1)C(=O)N1CCC[C@H]1C#N
- inhibition [4]: inactive
- inhibition [5]: inactive
- inhibition [6]: inactive
- inhibition [10]: inactive
- inhibition [11]: inactive
- inhibition [12]: inactive
